Laboratory results published in ChEMBL document CHEMBL3632558, “Synthesis, antimycobacterial and antibacterial activity of l-[(1R,2S)-2-fluorocyclopropyl]naphthyridone derivatives containing an oxime-functionalized pyrrolidine moiety” (2015).

Experiments:
Type in all cases: functional
Enterococcus faecium [1] = test: Antibacterial activity against Enterococcus faecium 14-6 after 18 to 24 hrs
Summary of the method: (§1)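 MIC by standard NCCLS reference procedure (M100-S11); lowest concentration of compound inhibiting visible bacterial growth after incubation at 35 °C for 18–24 h, read as complete inhibition of growth. Ciprofloxacin, levofloxacin and moxifloxacin run alongside as reference agents.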

Enterococcus faecium [2] = test: Antibacterial activity against Enterococcus faecium 14-2 after 18 to 24 hrs; summary of the method: as §1
Staphylococcus aureus [3] = test: Antibacterial activity against methicillin-sensitive Staphylococcus aureus 14-4 after 18 to 24 hrs; summary of the method: as §1
Staphylococcus aureus [4] = test: Antibacterial activity against methicillin-sensitive Staphylococcus aureus 14-3 after 18 to 24 hrs; summary of the method: as §1
Klebsiella pneumoniae [5] = test: Antibacterial activity against ESBL-positive Klebsiella pneumoniae 14-17 after 18 to 24 hrs; summary of the method: as §1
Klebsiella pneumoniae [6] = test: Antibacterial activity against ESBL-positive Klebsiella pneumoniae 14-19 after 18 to 24 hrs; summary of the method: as §1
Pseudomonas aeruginosa [7] = test: Antibacterial activity against Pseudomonas aeruginosa 14-9 after 18 to 24 hrs; summary of the method: as §1
[8] = system: Staphylococcus epidermidis; test: Antibacterial activity against methicillin-sensitive Staphylococcus epidermidis 14-2 after 18 to 24 hrs; summary of the method: as §1
[9] = system: Staphylococcus epidermidis; test: Antibacterial activity against methicillin-resistant Staphylococcus epidermidis 14-39 after 18 to 24 hrs
Pseudomonas aeruginosa [10] = test: Antibacterial activity against Pseudomonas aeruginosa 14-16 after 18 to 24 hrs; summary of the method: as §1
[11] = system: Staphylococcus epidermidis; test: Antibacterial activity against methicillin-resistant Staphylococcus epidermidis 14-22 after 18 to 24 hrs
Escherichia coli [12] = test: Antibacterial activity against ESBL-positive Escherichia coli 14-1 after 18 to 24 hrs; summary of the method: as §1
Klebsiella pneumoniae [13] = test: Antibacterial activity against Klebsiella pneumoniae 14-3 after 18 to 24 hrs; summary of the method: as §1
Enterococcus faecium [14] = test: Antibacterial activity against Enterococcus faecium 14-5 after 18 to 24 hrs; summary of the method: as §1
Escherichia coli [15] = test: Antibacterial activity against Escherichia coli 14-2 after 18 to 24 hrs; summary of the method: as §1
Enterococcus faecalis [16] = test: Antibacterial activity against Enterococcus faecalis 14-1 after 18 to 24 hrs; summary of the method: as §1
Staphylococcus aureus [17] = test: Antibacterial activity against methicillin-sensitive Staphylococcus aureus 14-2 after 18 to 24 hrs; summary of the method: as §1
Enterococcus faecium [18] = test: Antibacterial activity against Enterococcus faecium 14-1 after 18 to 24 hrs; summary of the method: as §1
Pseudomonas aeruginosa [19] = test: Antibacterial activity against Pseudomonas aeruginosa ATCC 27853 after 18 to 24 hrs; summary of the method: as §1
Escherichia coli [20] = test: Antibacterial activity against Escherichia coli 14-1 after 18 to 24 hrs; summary of the method: as §1
Klebsiella pneumoniae [21] = test: Antibacterial activity against ESBL-positive Klebsiella pneumoniae 14-18 after 18 to 24 hrs; summary of the method: as §1
Pseudomonas aeruginosa [22] = test: Antibacterial activity against Pseudomonas aeruginosa 14-19 after 18 to 24 hrs; summary of the method: as §1
Escherichia coli [23] = test: Antibacterial activity against ESBL-positive Escherichia coli 14-2 after 18 to 24 hrs; summary of the method: as §1
Staphylococcus aureus [24] = test: Antibacterial activity against methicillin-resistant Staphylococcus aureus 14-4 after 18 to 24 hrs
Staphylococcus aureus [25] = test: Antibacterial activity against Staphylococcus aureus CMCC 26003 after 18 to 24 hrs; summary of the method: as §1
Staphylococcus aureus [26] = test: Antibacterial activity against methicillin-sensitive Staphylococcus aureus 14-1 after 18 to 24 hrs; summary of the method: as §1
Klebsiella pneumoniae [27] = test: Antibacterial activity against Klebsiella pneumoniae 14-4 after 18 to 24 hrs; summary of the method: as §1
Pseudomonas aeruginosa [28] = test: Antibacterial activity against Pseudomonas aeruginosa 14-15 after 18 to 24 hrs; summary of the method: as §1
[29] = system: Mycobacterium tuberculosis; test: Antimycobacterial activity against Mycobacterium tuberculosis H37Rv ATCC 27294 by alamar blue assay
Summary of the method: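 Microplate Alamar Blue Assay; MIC is the lowest concentration giving ≥90% reduction in fluorescence relative to the mean of replicate bacterium-only controls. MDR strain 6133 is resistant to isoniazid and rifampicin.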

Klebsiella pneumoniae [30] = test: Antibacterial activity against Klebsiella pneumoniae 14-1 after 18 to 24 hrs; summary of the method: as §1
Klebsiella pneumoniae [31] = test: Antibacterial activity against Klebsiella pneumoniae 14-2 after 18 to 24 hrs; summary of the method: as §1
[32] = system: Staphylococcus epidermidis; test: Antibacterial activity against methicillin-resistant Staphylococcus epidermidis 14-37 after 18 to 24 hrs
Enterococcus faecalis [33] = test: Antibacterial activity against Enterococcus faecalis 14-2 after 18 to 24 hrs; summary of the method: as §1
[34] = system: Staphylococcus epidermidis; test: Antibacterial activity against methicillin-resistant Staphylococcus epidermidis 14-21 after 18 to 24 hrs
Pseudomonas aeruginosa [35] = test: Antibacterial activity against Pseudomonas aeruginosa 14-14 after 18 to 24 hrs; summary of the method: as §1
Streptococcus pneumoniae = test: Antibacterial activity against Streptococcus pneumoniae ATCC 19615 after 18 to 24 hrs; summary of the method: as §1
Staphylococcus aureus [36] = test: Antibacterial activity against methicillin-resistant Staphylococcus aureus 14-5 after 18 to 24 hrs
Escherichia coli [37] = test: Antibacterial activity against Escherichia coli ATCC 25922 after 18 to 24 hrs; summary of the method: as §1

NCC1CN(c2nc3c(cc2F)c(=O)c(C(=O)O)cn3[C@@H]2C[C@@H]2F)C/C1=N\OCc1ccc(OC(F)(F)F)cc1 (some centres undefined)
0.03 µg/mL: MIC (Staphylococcus aureus [17])
32 µg/mL: MIC (Klebsiella pneumoniae [5]) | MIC (Pseudomonas aeruginosa [10]) | MIC (Enterococcus faecalis [16]) | MIC (Klebsiella pneumoniae [21]) | MIC (Pseudomonas aeruginosa [28]) | MIC (Pseudomonas aeruginosa [35])
< 0.008 µg/mL: MIC (Staphylococcus aureus [25])
128 µg/mL: MIC (Klebsiella pneumoniae [6]) | MIC (Klebsiella pneumoniae [13]) | MIC (Escherichia coli [15]) | MIC (Escherichia coli [20]) | MIC (Escherichia coli [23]) | MIC (Klebsiella pneumoniae [27]) | MIC (Klebsiella pneumoniae [30]) | MIC (Klebsiella pneumoniae [31])
0.5 µg/mL: MIC (Enterococcus faecalis [33])
4 µg/mL: MIC (Enterococcus faecium [1]) | MIC (Enterococcus faecium [2]) | MIC (Enterococcus faecium [18]) | MIC (Staphylococcus aureus [26]) | MIC (Staphylococcus aureus [36])
8 µg/mL: MIC [9] | MIC [11] | MIC (Escherichia coli [12]) | MIC (Enterococcus faecium [14]) | MIC [32] | MIC [34]
16 µg/mL: MIC (Pseudomonas aeruginosa [7]) | MIC [8] | MIC (Pseudomonas aeruginosa [19]) | MIC (Pseudomonas aeruginosa [22]) | MIC (Staphylococcus aureus [24])
0.987 µg/mL: MIC90 [29]
0.06 µg/mL: MIC (Staphylococcus aureus [3])
0.015 µg/mL: MIC (Staphylococcus aureus [4]) | MIC (Streptococcus pneumoniae)
2 µg/mL: MIC (Escherichia coli [37])

NC1CN(c2nc3c(cc2F)c(=O)c(C(=O)O)cn3[C@@H]2C[C@@H]2F)C/C1=N\OCc1ccccc1 (some centres undefined)
16 µg/mL: MIC (Pseudomonas aeruginosa [19]) | MIC (Staphylococcus aureus [26])
1.92 µg/mL: MIC90 [29]
128 µg/mL: MIC (Escherichia coli [12]) | MIC (Enterococcus faecium [14])
< 0.008 µg/mL: MIC (Staphylococcus aureus [17]) | MIC (Staphylococcus aureus [25])
64 µg/mL: MIC (Enterococcus faecium [2]) | MIC [8] | MIC [9] | MIC (Enterococcus faecalis [16]) | MIC (Enterococcus faecium [18]) | MIC [32] | MIC (Staphylococcus aureus [36])
> 128 µg/mL: MIC (Enterococcus faecium [1]) | MIC (Klebsiella pneumoniae [6]) | MIC (Klebsiella pneumoniae [13]) | MIC (Escherichia coli [15]) | MIC (Escherichia coli [20]) | MIC (Escherichia coli [23]) | MIC (Klebsiella pneumoniae [27]) | MIC (Klebsiella pneumoniae [30]) | MIC (Klebsiella pneumoniae [31])
32 µg/mL: MIC (Klebsiella pneumoniae [5]) | MIC (Pseudomonas aeruginosa [7]) | MIC (Pseudomonas aeruginosa [10]) | MIC [11] | MIC (Klebsiella pneumoniae [21]) | MIC (Pseudomonas aeruginosa [22]) | MIC (Staphylococcus aureus [24]) | MIC (Pseudomonas aeruginosa [28]) | MIC [34] | MIC (Pseudomonas aeruginosa [35])
0.5 µg/mL: MIC (Staphylococcus aureus [4]) | MIC (Streptococcus pneumoniae) | MIC (Escherichia coli [37])
1 µg/mL: MIC (Staphylococcus aureus [3]) | MIC (Enterococcus faecalis [33])

CO/N=C1\CN(c2nc3c(cc2F)c(=O)c(C(=O)O)cn3[C@@H]2C[C@@H]2F)CC1N (some centres undefined)
0.5 µg/mL: MIC (Staphylococcus aureus [17]) | MIC (Staphylococcus aureus [25])
128 µg/mL: MIC (Enterococcus faecium [2]) | MIC [8] | MIC (Enterococcus faecium [14]) | MIC (Escherichia coli [15]) | MIC (Enterococcus faecalis [16]) | MIC (Enterococcus faecium [18]) | MIC (Escherichia coli [20]) | MIC (Staphylococcus aureus [24]) | MIC (Klebsiella pneumoniae [27]) | MIC (Klebsiella pneumoniae [31])
16 µg/mL: MIC (Escherichia coli [12])
0.867 µg/mL: MIC90 [29]
0.25 µg/mL: MIC (Streptococcus pneumoniae) | MIC (Escherichia coli [37])
1 µg/mL: MIC (Staphylococcus aureus [3]) | MIC (Staphylococcus aureus [4])
> 128 µg/mL: MIC (Enterococcus faecium [1]) | MIC (Klebsiella pneumoniae [6]) | MIC (Klebsiella pneumoniae [13]) | MIC (Escherichia coli [23]) | MIC (Klebsiella pneumoniae [30])
4 µg/mL: MIC (Pseudomonas aeruginosa [19])
8 µg/mL: MIC (Klebsiella pneumoniae [5]) | MIC (Pseudomonas aeruginosa [7]) | MIC (Pseudomonas aeruginosa [10]) | MIC (Klebsiella pneumoniae [21]) | MIC (Pseudomonas aeruginosa [22]) | MIC (Pseudomonas aeruginosa [28]) | MIC (Pseudomonas aeruginosa [35])
64 µg/mL: MIC [9] | MIC [34] | MIC (Staphylococcus aureus [36])
2 µg/mL: MIC (Enterococcus faecalis [33])
32 µg/mL: MIC [11] | MIC (Staphylococcus aureus [26]) | MIC [32]
